Results on six molecules are retold here after ChEMBL document CHEMBL4842312, “Phenoxazine nucleoside derivatives with a multiple activity against RNA and DNA viruses” (Eur J Med Chem, 2021).

≈ marks a conversion by molar mass, not a printed value. Bounds are passed on as bounds.

The subject of data set [1] is Human alphaherpesvirus 3. As to the kind of experiment: Antiviral activity against Varicella zoster virus assessed as inhibition of viral replication. The format is functional, organism-based.
The subject of data set [2] is Human alphaherpesvirus 3. As to the kind of experiment: Antiviral activity against Varicella zoster virus infected in HEL cells assessed as reduction in viral plaque formation. The format is functional. In a few lines:
(§1)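 Confluent HEL cultures received 100 CCID50 or 20 PFU of virus, with 2 h adsorption before inoculum removal. Cells were then incubated with compound from 100 μM downward. Cytopathicity or plaques were scored once untreated infected controls reached completion.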

Data set [3] has as its system Human alphaherpesvirus 1. The data set can be described thus: Antiviral activity against Herpes simplex virus 1 infected in HEL cells assessed as reduction in viral plaque formation. The data set is classed as functional. In a few lines:
as §1

In data set [4] the test system is Human alphaherpesvirus 2. As to the kind of experiment: Antiviral activity against Herpes simplex virus 2 infected in HEL cells assessed as reduction in viral plaque formation. The format is functional. In a few lines:
as §1

Data set [5] has as its system Human betaherpesvirus 5. The data set can be described thus: Antiviral activity against cytomegalovirus infected in HEL cells assessed as reduction in viral plaque formation. The format is functional. In outline:
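Confluent HEL cultures infected with 20 PFU of CMV (AD-169 or Davis), 2 h adsorption, inoculum removed, then compounds added at varying concentrations from 100 μM. Plaques scored once complete in untreated infected controls.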

The test system of data set [6] is HEL. As to the kind of experiment: Cytotoxicity against human HEL cells assessed as reduction in cell viability measured after 3 days by beckman coulter counting method. The format is cell-based. Conditions: 72 h, time 3 day. In outline:
(§2)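 Cells were seeded at 5 × 10³/well, grown 24 h, then exposed to compound from 100 μM downward for 3 days at 37 °C. Cell number was counted with a Coulter counter.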

Data set [7] has as its system Influenza A virus. As to the kind of experiment: Antiviral activity against Influenza A virus (H1N1) infected in MDCK cells assessed as reduction in cytopathic effect preincubated with cells for 1 hrs followed by viral addition and measured after 24 hrs by Reed-Muench method. The data set is classed as functional, organism-based. In outline:
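MDCK monolayers were pre-incubated 1 h at 37 °C with 3-fold compound dilutions (from 2 mg/mL DMSO stock), then infected at MOI 1 for 24 h. Supernatant yield was titrated by 10-fold dilutions on fresh MDCK for 72 h. Titre was read by hemagglutination with 1% chicken erythrocytes and calculated by Reed-Muench as TID50 per 100 μL.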
(In general: Protection from cytopathic effect is a common read-out in antiviral testing.)

Data set [8] is described as follows: Selectivity index, ratio of CC50 for pig PEK cells to EC50 for Antiviral activity against Tick-borne virus encephalitis infected in pig PEK cells. The data set is classed as toxicity, cell-based. Particulars: read-out: Ratio CC50/EC50.
For data set [9], the system named is Chikungunya virus. As to the kind of experiment: Antiviral activity against Chikungunya virus infected in African green monkey Vero cells assessed as reduction in virus plaque formation preincubated with virus for 1 hr followed by cell infection and measured after 1 hr by crystal violet staining based assay. The data set is classed as functional, organism-based.

The subject of data set [10] is Human betaherpesvirus 5. The data set can be described thus: Antiviral activity against Human cytomegalovirus Davis. The format is functional, organism-based. Particulars: Human betaherpesvirus 5, Davis. In outline: as §1
In data set [11] the test system is Human alphaherpesvirus 3. As to the kind of experiment: Antiviral activity against thymidine kinase positive Varicella zoster virus. The data set is classed as functional, organism-based. In a few lines: as §1
The nature of data set [12]: Selectivity index, ratio of CC50 for pig PEK cells to EC50 for Antiviral activity against Powassan virus infected in pig PEK cells. The data set is classed as toxicity, cell-based. Conditions: read-out: Ratio CC50/EC50.
The subject of data set [13] is Powassan virus. As to the kind of experiment: Antiviral activity against Powassan virus infected in pig PEK cells assessed as reduction in virus plaque formation preincubated with virus for 1 hr followed by cell infection and measured after 1 hr by crystal violet staining based assay. The data set is classed as functional, organism-based.
In data set [14] the test system is MDCK. As to the kind of experiment: Cytotoxicity in dog MDCK cells assessed as reduction in cell viability measured after 3 days by beckman coulter counting method. The format is cell-based, Canis lupus familiaris. Conditions: mdck, 72 h, time 3 day. In outline:
as §2

The nature of data set [15]: Cytotoxicity in pig PEK cells assessed as reduction in cell viability measured after 5 days by resazurin dye based assay. Details: species or system Sus scrofa, Kidney. Conditions: 120 h, time 5 day. In outline: (§3)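 Cells (about 10⁵/well, 5% FBS) were added to two-fold compound dilutions (eight concentrations from 100 μM; DMSO control) and held 5 days at 36.5 °C in CO2. Medium was then replaced with resazurin (25 μg/mL) for 4 h and stopped with SDS. Fluorescence was read at Ex 525 / Em 580–640 nm, with background wells without resazurin subtracted. Done in two replicates; CC50 calculated.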
On the technique in general: The colour change of resazurin is a common sign of viable cells or microbes.

The nature of data set [16]: Selectivity index, ratio of CC50 for human HEL cells to EC50 for antiviral activity against thymidine kinase positive Varicella zoster virus. The format is toxicity. Conditions: read-out: Ratio CC50/EC50.
Data set [17] relates to Tick-borne encephalitis virus. As to the kind of experiment: Antiviral activity against Tick-borne encephalitis virus infected in pig PEK cells assessed as reduction in virus plaque formation preincubated with virus for 1 hr followed by cell infection and measured after 1 hr by crystal violet staining based assay. The data set is classed as functional, organism-based.
Data set [18] deals with HEp-2. The data set can be described thus: Cytotoxicity in human Hep2 cells assessed as reduction in cell viability measured after 3 days by beckman coulter counting method. The format is functional. Particulars: HEp-2, 72 h, time 3 day. In outline: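 Hep2 cells seeded at 5 × 10³ cells/well and allowed to grow 24 h, then exposed to compound dilutions starting at 100 μM for 3 days at 37 °C. Cell number measured by Coulter counter.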

Data set [19] is described as follows: Selectivity index, ratio of CC50 for human HEL cells to EC50 for Antiviral activity against Human cytomegalovirus AD169. Particulars: read-out: Ratio CC50/EC50. The data set is classed as toxicity.
Data set [20] has as its system Vero. The data set can be described thus: Cytotoxicity in African green monkey Vero cells assessed as reduction in cell viability measured after 5 days by resazurin dye based assay. Particulars: chlorocebus sabaeus, vero, 120 h; time 5 day. In a few lines:
as §3

The test system of data set [21] is Respiratory syncytial virus. As to the kind of experiment: Antiviral activity against Respiratory syncytial virus assessed as reduction in virus-induced cytopathic effect by MTS assay. The format is functional, organism-based. Particulars: human respiratory syncytial virus.
For data set [22], the system named is SARS-CoV-2. As to the kind of experiment: Antiviral activity against SARS COV-2 infected in monkey vero cells assessed as reduction in virus-induced cytopathic effect preincubated with virus for 1 hr followed by cell infection and measured after 5 days by microscopic analysis. The data set is classed as functional, organism-based. Conditions: Severe acute respiratory syndrome coronavirus 2, Vero.

The subject of data set [23] is Human alphaherpesvirus 3. The data set can be described thus: Antiviral activity against thymidine kinase deficient Varicella zoster virus. The format is functional, organism-based. In a few lines:
as §1

Data set [24] deals with Human betaherpesvirus 5. The data set can be described thus: Antiviral activity against Human cytomegalovirus AD169. The format is functional, organism-based. Particulars: Human betaherpesvirus 5, AD169. In a few lines:
as §1

A short description of data set [25]: Selectivity index, ratio of CC50 for African green monkey Vero cells to EC50 for Antiviral activity against Chikungunya virus infected in African green monkey Vero cells. The format is toxicity. Conditions: read-out: Ratio CC50/EC50.
A short description of data set [26]: Selectivity index, ratio of CC50 for human HEL cells to EC50 for antiviral activity against thymidine kinase deficient Varicella zoster virus. Conditions: read-out: Ratio CC50/EC50. The data set is classed as toxicity.
Data set [27] can be described thus: Selectivity index, ratio of CC50 for human HEL cells to EC50 for Antiviral activity against Human cytomegalovirus Davis. The data set is classed as toxicity. Conditions: read-out: Ratio CC50/EC50.
Data set [28] in a line: Selectivity index, ratio of CC50 for pig PEK cells to EC50 for Antiviral activity against Omsk hemorrhagic fever virus infected in pig PEK cells. The format is toxicity, cell-based. Conditions: read-out: Ratio CC50/EC50.
Data set [29] concerns Omsk hemorrhagic fever virus. The data set can be described thus: Antiviral activity against Omsk hemorrhagic fever virus infected in pig PEK cells assessed as reduction in virus plaque formation preincubated with virus for 1 hr followed by cell infection and measured after 1 hr by crystal violet staining based assay. The data set is classed as functional, organism-based.

Data set [30] is described as follows: Selectivity index, ratio of CC50 for dog MDCK cells to EC50 for Influenza A virus (A/California/07/09(H1N1)) infected in MDCK cells. Conditions: read-out: Ratio CC50/EC50. The data set is classed as toxicity, cell-based.

One may read the EC50 as the midpoint of the concentration-response curve. As usually defined, the CC50 is the concentration giving 50% cytotoxicity.

`CCCCCCCc1cc2cn([C@H]3C[C@H](O)[C@@H](CO)O3)c(=O)nc2o1`: in [1], the EC50 is 0.027 µM.

With `Cc1cn2c(=O)c3ncn(COC(CO)CO)c3nc2[nH]1`, the MIC in data set [2] stood at 14.3 µM (≈ 4.19 µg/mL); in [3] it was 0.07 µM (≈ 0.0205 µg/mL); in data set [4], 0.07 µM (≈ 0.0205 µg/mL); in [5], 14.3 µM (≈ 4.19 µg/mL).

As to `CCCCCCCCOc1ccc2c(c1)Nc1nc(=O)n([C@H]3C[C@H](O)[C@@H](CO)O3)cc1O2`, the CC50 in data set [6], in data set [14], in data set [15], in data set [18] and in [20] was greater than 100 µM each time. Also, the EC50 in [7] was determined as 82 µM; in data set [9], 2.5 µM; in data set [10], 42.3 µM; in data set [11] it was 0.42 µM; in data set [13], 1.5 µM; in [17], 2.8 µM. Besides, the EC50 is greater than 100 µM in data set [21], greater than 100 µM in data set [22], 15.9 µM in data set [23] and 54.7 µM in [24]. Also, the selectivity ratio in data set [8] was greater than 35; in data set [12], greater than 66; in [16], greater than 238; in data set [19] it was greater than 2; in data set [25], greater than 40; in data set [26], greater than 6. Besides, the selectivity ratio in [27] was greater than 2.

Take `O=c1nc2c(cn1COCCO)Oc1ccccc1N2`: the CC50 in data set [6], in data set [14], in data set [15], in [18] and in data set [20] was greater than 100 µM throughout. Also, the EC50 in data set [7] was 25 µM; in [9], 28 µM; in [10], greater than 100 µM; in data set [11], greater than 100 µM; in data set [13], greater than 50 µM; in [17] it was 23.6 µM. Also, the EC50 in [21] is greater than 100 µM; in data set [22], greater than 100 µM; in data set [23], greater than 100 µM; in data set [29], 7.2 µM; in [24], greater than 100 µM. Further, the selectivity ratio in data set [8] is greater than 4; in [28], greater than 13; in data set [25] it was greater than 3.

For `CCCCCCCCCCOc1ccc2c(c1)Nc1nc(=O)n([C@H]3C[C@H](O)[C@@H](CO)O3)cc1O2`, the cytotoxic concentration (CC50) was 50.3 µM in data set [6]; greater than 100 µM in data set [14]; greater than 100 µM in data set [15]; greater than 100 µM in [18]; greater than 100 µM in data set [20]. The EC50 in data set [7] was 3.4 µM; in data set [10], 10.4 µM; in data set [11], 0.68 µM; in data set [13] it was 4.4 µM; in [17], 40 µM; in data set [21] it was greater than 100 µM. Moreover, the EC50 in data set [22] is greater than 100 µM; in data set [23], 15.2 µM; in [24], greater than 100 µM. Moreover, the selectivity ratio in data set [12] is greater than 22; in data set [30], greater than 29; in [26], 3; in data set [27] it was 5.

Take `Cc1cn2c(=O)c3ncn(COCCO)c3nc2[nH]1`: the MIC in data set [3] and in data set [4] was 1.52 µM (≈ 0.4 µg/mL) each time.
